# Test system: ldlA[mSR-BI] cells, [3H]cholesterol efflux to HDL
# Assay: inhibitors of SR-BI-mediated cholesterol efflux to HDL, dose response, mechanism study for SR-BI HDL uptake inhibitor project, ldlA[mSR-BI] cells, [3H]cholesterol, powder samples, set 2 (AID 624017)
# Procedure, shortened: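 material = ldlA[mSR-BI] cells prelabelled with [3H]cholesterol | buffer or medium = 0.5% fatty acid-free BSA, 25 mM HEPES buffer, pH 7.4 | also added = HDL as cholesterol acceptor, 100 µg/mL final | detection = liquid scintillation counting of [3H] in medium and Triton lysate | timing = 2-day labelling, 24 h equilibration, 1 h pretreatment, 2 h efflux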
smiles,measurement,value
CC(C)NC(=O)Nc1ccc2c(c1)C(=O)N([C@H](C)CO)C[C@@H](C)[C@H](CN(C)S(=O)(=O)c1ccc(Cl)cc1)O2,IC50,250 nM

# Reference: PubChem BioAssay AID624017 (Broad Institute, 2012)
